# Experimental data from ChEMBL document CHEMBL1148166, “30-, 31-, and 32-hydroxybullatacinones: bioactive terminally hydroxylated annonaceous acetogenins from Annona bullata” (J Nat Prod, 1993).
# Experiments:
# HT-29 = assay: Cytotoxicity against human HT-29 cells; assay type: functional
# [1] = (§1) Toxicity in brine shrimp; assay type: organism-based; conditions: artemia, in vivo
# Summary of the method: (§2)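 Lethality read-out in brine shrimp larvae (BST), used routinely to screen extracts, fractions and isolated compounds.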
# A549 = assay: Cytotoxicity against human A549 cells; assay type: functional; conditions: for EC50: Homo sapiens, A549, read-out: ED50 (the source's name)
# MCF7 = assay: Cytotoxicity against human MCF7 cells; assay type: functional; conditions: for EC50: Homo sapiens, MCF7, read-out: ED50 (the source's name)
# Artemia = assay: as §1; assay type: organism-based; conditions: in vivo; summary of the method: as §2
Compound,ED50 (HT-29),LC50 [1] [µg/mL],ED50 (A549),ED50 (MCF7) [×10⁻⁴ ug/ml],LC50 (Artemia) [×10⁻² ug/ml],EC50 (A549) [ng/mL],EC50 (MCF7) [µg/mL]
CCCC(O)CCCCCC[C@H](O)[C@H]1CC[C@H]([C@H]2CC[C@H]([C@H](O)CCCCCCCCCCC3CC(CC(C)=O)C(=O)O3)O2)O1 (mixture of isomers),1.09 ×10⁻¹² ug/ml,0.158,3.29 ×10⁻¹¹ ug/ml,7.63,,,
CCC(O)CCCCCCC[C@H](O)[C@H]1CC[C@H]([C@H]2CC[C@H]([C@H](O)CCCCCCCCCCC3CC(CC(C)=O)C(=O)O3)O2)O1 (mixture of isomers),<1 ×10⁻¹² ug/ml,,,,4.67,1.25,0.161
CCCCC(O)CCCCC[C@H](O)[C@H]1CC[C@H]([C@H]2CC[C@H]([C@H](O)CCCCCCCCCCC3CC(CC(C)=O)C(=O)O3)O2)O1 (mixture of isomers),<1 ×10⁻¹² ug/ml,,1.66 ×10⁻⁹ ug/ml,,4.05,,0.105
CCCCCCCCCC[C@H](O)[C@H]1CC[C@H]([C@H]2CC[C@H]([C@H](O)CCCCCCCCCCC3CC(CC(C)=O)C(=O)O3)O2)O1 (mixture of isomers),1.19 ×10⁻⁶ ug/ml,0.0054,,,,2.18,12.2
COc1cccc2c1C(=O)c1c(O)c3c(c(O)c1C2=O)C[C@@](O)(C(=O)CO)C[C@@H]3O[C@H]1C[C@H](N)[C@H](O)[C@H](C)O1 [DOXORUBICIN],3.32 ×10⁻⁴ ug/ml,,1.98 ×10⁻⁴ ug/ml,,,,0.00202
